According to ChEMBL document CHEMBL1133716, “AMP deaminase inhibitors. 3. SAR of 3-(carboxyarylalkyl)coformycin aglycon analogues” (J Med Chem, 2000):

Key:
Adenosine deaminase [1] = biological target: T1, Adenosine deaminase (Bos taurus, UniProt P56658); test: Inhibitory activity against calf intestinal Adenosine deaminase (ADA)
T1 sequence (P56658 whole entry): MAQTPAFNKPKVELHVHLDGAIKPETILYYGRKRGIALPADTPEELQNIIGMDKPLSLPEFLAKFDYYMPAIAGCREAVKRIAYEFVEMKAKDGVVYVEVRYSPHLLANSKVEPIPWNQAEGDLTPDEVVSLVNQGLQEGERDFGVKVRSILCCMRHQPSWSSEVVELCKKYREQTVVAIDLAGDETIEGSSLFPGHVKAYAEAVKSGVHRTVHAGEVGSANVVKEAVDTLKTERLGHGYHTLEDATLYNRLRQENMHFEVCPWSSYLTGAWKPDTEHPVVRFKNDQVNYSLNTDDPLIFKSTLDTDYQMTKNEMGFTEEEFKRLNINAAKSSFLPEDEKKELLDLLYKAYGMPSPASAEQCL

[2] = Inhibitory activity against porcine heart Adenylate deaminase (AMPDA); parameters: species or system Sus scrofa
Outline: (§1)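 Values are reported as Ki against porcine heart AMPDA, determined by a procedure described in earlier work.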

Adenosine deaminase [3] = biological target: T1, Adenosine deaminase; test: Compound was evaluated for its inhibitory activity against calf intestinal Adenosine deaminase (ADA)
[4] = Compound was evaluated for its inhibitory activity against porcine heart adenylate deaminase (AMPDA); parameters: species or system Sus scrofa; outline: as §1

Compound `O=C(O)c1cccc(C#CCn2cnc3c2NC=NCC3O)c1` (stereo unspecified) has a Ki (Adenosine deaminase [1]) of 2.3 µM and a Ki [2] of over 125 µM.
Compound `O=C(O)c1ccc2ccccc2c1CCCn1cnc2c1NC=NCC2O` (stereo unspecified) has a Ki (Adenosine deaminase [1]) of 1.8 µM and a Ki [2] of 6.3 µM.
Work on `COC(=O)Cc1ccc(Cn2cnc3c2NC=NCC3O)cc1` (stereo unspecified) yielded a Ki (Adenosine deaminase [1]) of 6.7 µM and a Ki [2] of 92.6 µM.
Work on `COC(=O)c1cccc(CCCn2cnc3c2NC=NCC3O)c1` (stereo unspecified) yielded a Ki (Adenosine deaminase [1]) of 0.16 µM and a Ki [2] of 24.3 µM.
For `O=C(O)c1ccccc1OCCn1cnc2c1NC=NCC2O` (stereo unspecified), the Ki (Adenosine deaminase [1]) was 270 µM and the Ki [2] was 31.3 µM.
`Cc1ccc(CCn2cnc3c2NC=NCC3O)cc1C(=O)O` (stereo unspecified) gave a Ki (Adenosine deaminase [1]) of over 7.5 µM and a Ki [2] of 0.57 µM.
In the case of `O=C(O)c1cc(CCn2cnc3c2NC=NCC3O)cs1` (stereo unspecified), the Ki (Adenosine deaminase [1]) is reported as over 7.5 µM and the Ki [2] is reported as 2.2 µM.
Compound `COC(=O)c1ccccc1OCCn1cnc2c1NC=NCC2O` (stereo unspecified) has a Ki (Adenosine deaminase [1]) of 2.3 µM and a Ki [2] of 60.6 µM.
With `COC(=O)c1ccccc1CCCn1cnc2c1NC=NCC2O` (stereo unspecified) the Ki (Adenosine deaminase [1]) was 0.16 µM and the Ki [2] was 32.7 µM.
For `O=C(O)c1cccc(CCCn2cnc3c2NC=NCC3O)c1` (stereo unspecified), the Ki (Adenosine deaminase [1]) was 2.4 µM and the Ki [2] was 23.5 µM.
For `CCCc1ccc(C(=O)O)cc1CCn1cnc2c1NC=NCC2O` (stereo unspecified), the Ki (Adenosine deaminase [1]) was over 7.5 µM and the Ki [2] was 0.19 µM.
In the case of `COC(=O)c1ccc(OC)c(CCCn2cnc3c2NC=NCC3O)c1` (stereo unspecified), the Ki (Adenosine deaminase [1]) is reported as 0.13 µM and the Ki [2] is reported as 52.8 µM.
`COC(=O)c1ccc(C)c(CCCn2cnc3c2NC=NCC3O)c1` (stereo unspecified) showed a Ki (Adenosine deaminase [1]) of 0.08 µM and a Ki [2] of 22 µM.
Compound `O=C(O)c1cc(Br)cc(CCn2cnc3c2NC=NCC3O)c1` (stereo unspecified) has a Ki (Adenosine deaminase [1]) of over 7.5 µM and a Ki [2] of 0.08 µM.
Work on `O=C(O)c1ccc(Cn2cnc3c2NC=NCC3O)o1` (stereo unspecified) yielded a Ki (Adenosine deaminase [1]) of over 3.4 µM and a Ki [2] of 72 µM.
`COC(=O)c1ccc(CCn2cnc3c2NC=NCC3O)cc1` (stereo unspecified) showed a Ki (Adenosine deaminase [1]) of 81 µM and a Ki [2] of 160 µM.
With `CCOC(=O)c1cc(CCn2cnc3c2NC=NCC3O)ccc1C` (stereo unspecified) the Ki (Adenosine deaminase [1]) was over 7.5 µM and the Ki [2] was 12 µM.
Compound `O=C(O)c1ccc(CO)c(CCn2cnc3c2NC=NCC3O)c1` (stereo unspecified) has a Ki (Adenosine deaminase [1]) of over 7.5 µM and a Ki [2] of 0.35 µM.
With `COC(=O)c1cccc(CCn2cnc3c2NC=NCC3O)c1` (stereo unspecified) the Ki (Adenosine deaminase [1]) was over 7.5 µM and the Ki [2] was 16 µM.
For `CCCc1ccc(C(=O)OC)cc1CCn1cnc2c1NC=NCC2O` (stereo unspecified), the Ki (Adenosine deaminase [1]) was 3.8 µM and the Ki [2] was 14 µM.
`CCOC(=O)c1ccc(C)c(CCn2cnc3c2NC=NCC3O)c1` (stereo unspecified) showed a Ki (Adenosine deaminase [1]) of over 7.5 µM and a Ki [2] of 11 µM.
`COC(=O)c1ccccc1SCCn1cnc2c1NC=NCC2O` (stereo unspecified) showed a Ki (Adenosine deaminase [1]) of 11.9 µM and a Ki [2] of 37.9 µM.
Work on `O=C(O)Cc1cccc(Cn2cnc3c2NC=NCC3O)c1` (stereo unspecified) yielded a Ki (Adenosine deaminase [1]) of over 7.5 µM and a Ki [2] of 11.2 µM.
Work on `Cc1ccc(C(=O)O)c(CCCn2cnc3c2NC=NCC3O)c1` (stereo unspecified) yielded a Ki (Adenosine deaminase [1]) of 5.2 µM and a Ki [2] of 24 µM.
For `CCOC(=O)Cc1cccc(Cn2cnc3c2NC=NCC3O)c1` (stereo unspecified), the Ki (Adenosine deaminase [1]) was 5.6 µM and the Ki [2] was 15.9 µM.
Work on `CCc1ccc(C(=O)O)cc1CCn1cnc2c1NC=NCC2O` (stereo unspecified) yielded a Ki (Adenosine deaminase [1]) of over 7.5 µM and a Ki [2] of 0.08 µM.
With `O=C(O)c1cccc(OCCn2cnc3c2NC=NCC3O)c1` (stereo unspecified) the Ki (Adenosine deaminase [1]) was over 7.5 µM and the Ki [2] was 31.8 µM.
Compound `CCc1cc(CCn2cnc3c2NC=NCC3O)cc(C(=O)O)c1` (stereo unspecified) has a Ki (Adenosine deaminase [1]) of over 7.5 µM and a Ki [2] of 0.06 µM.
With `COC(=O)c1ccc(Cn2cnc3c2NC=NCC3O)cc1` (stereo unspecified) the Ki (Adenosine deaminase [1]) was 8.7 µM and the Ki [2] was 170 µM.
`COC(=O)c1ccc2ccccc2c1CCCn1cnc2c1NC=NCC2O` (stereo unspecified) gave a Ki (Adenosine deaminase [1]) of 0.18 µM and a Ki [2] of 8.3 µM.
In the case of `COc1ccc(C(=O)O)cc1CCn1cnc2c1NC=NCC2O` (stereo unspecified), the Ki (Adenosine deaminase [1]) is reported as over 7.5 µM and the Ki [2] is reported as 0.48 µM.
`Cc1ccc(C(=O)OCc2ccccc2)cc1CCn1cnc2c1NC=NCC2O` (stereo unspecified) gave a Ki (Adenosine deaminase [1]) of 2.6 µM and a Ki [2] of 8.1 µM.
With `O=C(O)c1cc(CCn2cnc3c2NC=NCC3O)cc(-c2ccccc2)c1` (stereo unspecified) the Ki (Adenosine deaminase [1]) was over 7.5 µM and the Ki [2] was 0.07 µM.
For `O=C(O)c1cccc(CCn2cnc3c2NC=NCC3O)c1` (stereo unspecified), the Ki (Adenosine deaminase [1]) was over 7.5 µM and the Ki [2] was 0.51 µM.
`O=C(O)c1cc(CCn2cnc3c2NC=NCC3O)cc(-c2ccc(F)cc2)c1` (stereo unspecified) showed a Ki (Adenosine deaminase [1]) of over 7.5 µM and a Ki [2] of 0.19 µM.
Compound `O=C(O)c1cc(CCn2cnc3c2NC=NCC3O)ccc1Cl` (stereo unspecified) has a Ki (Adenosine deaminase [1]) of over 7.5 µM and a Ki [2] of 0.22 µM.
For `O=C(O)c1ccc(Cn2cnc3c2NC=NCC3O)cc1` (stereo unspecified), the Ki (Adenosine deaminase [1]) was over 7.5 µM and the Ki [2] was over 125 µM.
In the case of `O=C(O)Cc1cccc(CCn2cnc3c2NC=NCC3O)c1` (stereo unspecified), the Ki (Adenosine deaminase [1]) is reported as over 500 µM and the Ki [2] is reported as 44.1 µM.
Compound `Cc1ccc(C(=O)O)cc1CCn1cnc2c1NC=NCC2O` (stereo unspecified) has a Ki (Adenosine deaminase [1]) of over 100 µM and a Ki [2] of 0.1 µM.
Compound `O=C(O)c1cc(CCn2cnc3c2NC=NCC3O)ccc1F` (stereo unspecified) has a Ki (Adenosine deaminase [1]) of over 7.5 µM and a Ki [2] of 0.16 µM.
`COC(=O)c1cccc(C(C)C)c1CCCn1cnc2c1NC=NCC2O` (stereo unspecified) gave a Ki (Adenosine deaminase [1]) of over 7.5 µM and a Ki [2] of 14 µM.
`O=C(O)c1sccc1CCCn1cnc2c1NC=NCC2O` (stereo unspecified) gave a Ki (Adenosine deaminase [1]) of 1.4 µM and a Ki [2] of 4.8 µM.
In the case of `CCOC(=O)c1cc(CC)cc(CCn2cnc3c2NC=NCC3O)c1` (stereo unspecified), the Ki (Adenosine deaminase [1]) is reported as 8.9 µM and the Ki [2] is reported as 6.6 µM.
In the case of `Cc1ccc(CCCn2cnc3c2NC=NCC3O)c(C(=O)O)c1` (stereo unspecified), the Ki (Adenosine deaminase [1]) is reported as over 7.5 µM and the Ki [2] is reported as 11.8 µM.
`CCOC(=O)c1cc(Br)cc(CCn2cnc3c2NC=NCC3O)c1` (stereo unspecified) showed a Ki (Adenosine deaminase [1]) of over 7.5 µM and a Ki [2] of 2.7 µM.
In the case of `O=C(O)Cc1ccc(Cn2cnc3c2NC=NCC3O)cc1` (stereo unspecified), the Ki (Adenosine deaminase [1]) is reported as over 500 µM and the Ki [2] is reported as 92.2 µM.
Compound `O=C(O)c1cc(CCn2cnc3c2NC=NCC3O)cc(-c2ccc(Cl)cc2)c1` (stereo unspecified) has a Ki (Adenosine deaminase [1]) of over 7.5 µM and a Ki [2] of 0.29 µM.
Work on `CC(C)c1cccc(C(=O)O)c1SCCn1cnc2c1NC=NCC2O` (stereo unspecified) yielded a Ki (Adenosine deaminase [1]) of over 7.5 µM and a Ki [2] of over 125 µM.
Compound `CC(C)c1cccc(C(=O)O)c1CCCn1cnc2c1NC=NCC2O` (stereo unspecified) has a Ki (Adenosine deaminase [1]) of over 7.5 µM and a Ki [2] of 83.1 µM.
With `CNOC(=O)c1ccc(C)c(CCCn2cnc3c2NC=NCC3O)c1` (stereo unspecified) the Ki (Adenosine deaminase [3]) was 0.05 µM and the Ki [4] was 19.8 µM.
For `COc1ccc(C(=O)O)cc1CCCn1cnc2c1NC=NCC2O` (stereo unspecified), the Ki (Adenosine deaminase [1]) was 5.6 µM and the Ki [2] was 4.2 µM.
With `COC(=O)c1ccc(OC)c(CCn2cnc3c2NC=NCC3O)c1` (stereo unspecified) the Ki (Adenosine deaminase [1]) was over 7.5 µM and the Ki [2] was 21 µM.
`COC(=O)c1ccc(C)cc1CCCn1cnc2c1NC=NCC2O` (stereo unspecified) showed a Ki (Adenosine deaminase [1]) of 0.06 µM and a Ki [2] of 38 µM.
`COC(=O)c1c(F)cccc1CCCn1cnc2c1NC=NCC2O` (stereo unspecified) gave a Ki (Adenosine deaminase [1]) of 0.32 µM and a Ki [2] of 1.5 µM.
With `O=C(O)c1ccc(CCn2cnc3c2NC=NCC3O)s1` (stereo unspecified) the Ki (Adenosine deaminase [1]) was over 7.5 µM and the Ki [2] was 9.5 µM.
With `O=C(O)c1ccc(CCCn2cnc3c2NC=NCC3O)o1` (stereo unspecified) the Ki (Adenosine deaminase [1]) was over 7.5 µM and the Ki [2] was 13.3 µM.
With `O=C(O)c1cc(CCn2cnc3c2NC=NCC3O)cc(-c2cccc(Cl)c2)c1` (stereo unspecified) the Ki (Adenosine deaminase [1]) was over 7.5 µM and the Ki [2] was 0.18 µM.
Compound `CCOC(=O)c1cc(CCn2cnc3c2NC=NCC3O)cc(-c2ccccc2)c1` (stereo unspecified) has a Ki (Adenosine deaminase [1]) of over 7.5 µM and a Ki [2] of 18 µM.
Compound `O=C(O)c1c(F)cccc1CCCn1cnc2c1NC=NCC2O` (stereo unspecified) has a Ki (Adenosine deaminase [1]) of over 7.5 µM and a Ki [2] of 9 µM.
In the case of `O=C(O)c1ccccc1CCCn1cnc2c1NC=NCC2O` (stereo unspecified), the Ki (Adenosine deaminase [1]) is reported as 6.1 µM and the Ki [2] is reported as 12.5 µM.
`Cc1ccc(C(=O)O)cc1CCCn1cnc2c1NC=NCC2O` (stereo unspecified) showed a Ki (Adenosine deaminase [1]) of 1.2 µM and a Ki [2] of 5.2 µM.
With `O=C(O)c1ccccc1SCCn1cnc2c1NC=NCC2O` (stereo unspecified) the Ki (Adenosine deaminase [1]) was over 500 µM and the Ki [2] was 4.5 µM.
With `COC(=O)c1cc(C)ccc1CCCn1cnc2c1NC=NCC2O` (stereo unspecified) the Ki (Adenosine deaminase [1]) was 0.04 µM and the Ki [2] was 1.6 µM.
